Sampled rows, rich in hits. Any-hit rate of the full collection: about 2.9%.
PGC1a acetyl inh = modulators of PGC1a acetylation | U2OS PGC1a acetylation, AlphaScreen anti-acetyl-lysine; with virally co-expressed GCN5 acetyltransferase | AID 651687 | inhibition, % at 15.6 µM | 350,000 compounds, 0.17% hits;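 active means every replicate shows inhibition of at least 40%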
PglD inh = PglD (C. jejuni) enzyme inhibition | 360,000 compounds, 0.098% hits | inhibition, % at 12.5 µM | AID 602405 | purified PglD enzyme, DTNB colorimetric CoA detection; in the data active means inhibition above about 16%, passing the limit was not always enough
Cneo AK release = causes C. neoformans cell lysis; adenylate kinase release luminescence, 4 h; normalised: neutral wells 0, clomiphene wells 100; lysis activity, % at 15 µM; 360,000 compounds, 0.2% hits;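 active means mean lysis activity across replicates of at least 80%, whatever share of replicates individually reach that level; inactive means mean lysis activity below 80%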
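Assay system: log-phase C. neoformans yeast / Quantity: yeast cell density of 5 × 10^6 cells/mL / Medium: fresh YPD growth medium / Compound: single dose / Timing: static 4 h at 37 °C with compound, 1 h detection / Measured by: adenylate kinase release luminescence / Read-out: lysis from increased AK signal / Benchmarks: Clomiphene as positive lysis control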
Vif inh = HIV Vif inhibition | 340,000 compounds, 0.35% hits | AID 602346 | inhibition, % at 7.49 µM | HEK293T cells, Vif self-association by quenched fluorescence, imaging, 24 h; in the data active means inhibition above about 50%, passing the limit was not always enough
FGF22 binding = binders of recombinant human FGF22 by thermal shift; Q9HCT0; SYPRO orange fluorescence; percent of sucrose octasulfate shift, DMSO zero; activity (Tm shift, normalised), % at 9.99 µM; 340,000 compounds, 1.5% hits; AID 651658;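 active means mean Tm shift, scaled 0 neutral to 100 positive control, at about 1.3% or above, every replicate too, limit read from the data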
Target sequence (Q9HCT0 whole entry, looked up): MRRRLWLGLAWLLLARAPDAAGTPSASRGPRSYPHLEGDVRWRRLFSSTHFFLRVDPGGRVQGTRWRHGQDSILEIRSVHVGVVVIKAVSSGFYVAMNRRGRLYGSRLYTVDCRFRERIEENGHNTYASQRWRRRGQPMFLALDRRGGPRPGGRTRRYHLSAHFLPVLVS
rRNA inh HTS = inhibitors of bacterial rRNA selective over humanized ribosomes; E. coli WT GFP vs humanized-ribosome RFP mutants, fluorescence, 24 h; active compounds read low; DMSO median 0, no signal -100; GFP signal change (wild-type ribosome), % (test concentration not listed); 350,000 compounds, 1.6% hits; AID 720706;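 active means significant combined selectivity score with lowered wild-type GFP, culture density cut under 30%, mutant RFP and density less affected; inactive means any of these conditions unmet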
A number is an active result; - = inactive; . = no result shown.

SMILES | PGC1a acetyl inh | PglD inh | Cneo AK release | Vif inh | FGF22 binding | rRNA inh HTS
O=C(c1cc(Cl)c(=O)n(Cc2ccccc2)c1)N1CCOCC1 | . | - | - | 62.1 | . | .
COc1ccccc1NC(=O)CN1CCC(c2nc3ccccc3[nH]2)CC1 | - | - | - | - | - | -
C/C(=N\NC(N)=O)c1ccccc1 | - | . | . | - | - | -
O=C(Cc1ccc(Cl)cc1)N1CCc2ccccc2C1 | - | - | - | - | - | -28
CCC(=O)N1[C@@H]2Cn3c(ccc(-c4ccc(F)cc4)c3=O)[C@H]1[C@@H](C(=O)N(C)C)[C@@H]2CO | . | - | - | . | - | -
Cc1sc2ncnc(Sc3ccccc3C(=O)Nc3ccc(C#N)cc3)c2c1C | . | . | . | - | - | -23
COc1ccccc1N1CCN(C(=O)Nc2ccc([N+](=O)[O-])cc2)CC1 | - | . | . | . | - | -
CCNC(=O)C[C@H]1CC[C@@H]2[C@H](COC[C@H](O)CN2S(=O)(=O)c2ccccc2F)O1 | - | - | - | . | - | -
CCC(=O)N1C[C@H](C)[C@@H](OC)CN(C)C(=O)c2ccc(NC(=O)Nc3ccccc3)cc2OC[C@H]1C | - | - | - | . | - | -
CN(Cc1c(C(=O)N/N=C/c2c(F)cccc2Cl)nnn1-c1nonc1N)c1ccccc1 | - | - | - | - | - | -22
Cc1ccc(S(=O)(=O)Nc2ccc3c(c2)C(=O)N([C@H](C)CO)C[C@H](C)[C@@H](CN(C)C(=O)c2ccccc2)OCCCC[C@@H](C)O3)cc1 | - | - | - | . | . | -
CCCN1[C@H](C(=O)OC)[C@@H](CO)[C@@H]2Cn3c(ccc(-c4ccccc4OC)c3=O)[C@@H]21 | . | - | - | . | - | -
CSc1cccc(NC(=O)CSc2nc3ccccc3o2)c1 | - | - | - | - | - | -25
COc1ccc2c3c([nH]c2c1)[C@H](CO)N(Cc1nccs1)CC31CCN(C(=O)C2CCCC2)CC1 | . | . | . | . | - | -
O=C1NCCCOCc2cn(nn2)CC[C@H]1Cc1ccc(-c2ccccc2)cc1 | . | . | . | . | . | -
COc1ccc(NC(=O)Nc2c(O)ccc3ccccc23)cc1 | . | . | . | - | - | -26
O=C(N/N=C/c1ccc[nH]1)c1cc(-c2cccs2)nc2ccccc12 | . | - | - | - | - | -24
Cc1ccccc1C(=O)NNC(=S)NC(=O)c1cccnc1 | . | - | - | - | 43 | -
O=C(Nc1ccc(Cl)c(S(=O)(=O)N2CCOCC2)c1)c1ccc2c(c1)OCO2 | - | - | - | - | - | -23
NS(=O)(=O)c1ccc(N/C=C\C(=O)c2ccncc2)cc1 | . | . | . | - | 43.0 | -
C[C@@H]1CN([C@@H](C)CO)C(=O)c2cc(NC(=O)CCC(F)(F)F)ccc2O[C@@H](C)CCCCO[C@@H]1CN(C)C | - | . | . | . | . | -
CC(C)(C)OC(=O)NCCC(=O)N/N=C/c1cccc2cccnc12 | - | - | - | - | - | -16.3
COc1cc(/C=C2\NC(=S)N(C)C2=O)ccc1O | - | . | . | - | - | -
CN(C)C(=O)C[C@@H]1C[C@@H]2c3cc(NC(=O)CC4CC4)ccc3O[C@@H]2[C@H](CO)O1 | - | - | - | . | - | -
COc1ccc(/C=N/n2c(-c3cc(C)[nH]n3)n[nH]c2=S)cc1 | . | . | . | - | - | -
SMILES | PGC1a acetyl inh | PglD inh | Cneo AK release | Vif inh | FGF22 binding | rRNA inh HTS
COc1ccc(NC(=O)Nc2ccc3c(c2)C(=O)N([C@@H](C)CO)C[C@H](C)[C@@H](CN(C)Cc2ccc(C(=O)O)cc2)OCCCC[C@@H](C)O3)cc1 | - | - | - | . | - | -
C/C(=N\NC(=O)CC#N)c1ccc(Oc2ccccc2)cc1 | - | - | - | - | 43.8 | -
COCC(=O)Nc1ccc2c(c1)OC[C@H](C)N(C(=O)C1CCCC1)C[C@@H](C)[C@@H](OC)CN(C)C2=O | - | - | - | . | . | -
O=C(CSc1nnc(COc2ccccc2)o1)Nc1nccs1 | - | - | - | - | - | -
Nc1c(C(=O)Nc2ccc(S(=O)(=O)N3CCCC3)cc2)sc2nc3ccc(OC(F)(F)F)cc3cc12 | - | - | - | 96 | . | .
CCc1ncc(/C=C2\C(=O)Nc3ccccc32)[nH]1 | - | - | - | - | - | -
COC(=O)Cc1cc(=O)[nH]c(/N=C(\N)Nc2cccc(C)c2)n1 | . | . | . | - | 43 | -
COc1ccc(CNC(=O)CSc2nc(C)cs2)cc1 | - | . | . | - | 43 | -
Cc1nc(S/C(=C/c2ccc(-c3ccc(Cl)cc3)o2)C(=O)O)n[nH]1 | . | - | - | - | . | .
CN(C)C(=O)[C@H]1[C@H](CO)[C@H]2Cn3c(ccc(C4=CCCCC4)c3=O)[C@@H]1N2Cc1ccncc1 | . | - | - | . | - | -
CC1(C)CC(=O)C(C2C3=C(CC(C)(C)CC3=O)Oc3ccc4ccccc4c32)C(=O)C1 (stereo not drawn) | . | . | . | - | - | -
O=C(NCc1ccc(F)cc1)[C@H]1N[C@H]2c3ccc(-c4ccccc4)c(=O)n3C[C@H]2[C@@H]1CO | . | - | - | . | - | -
O=C(CSc1ccc(-c2cccnc2)nn1)N1CCCc2ccccc21 | . | . | . | . | - | -23
CCC(CO)Oc1cc(NC(=O)c2ccccc2C)c2ncn(C(C)C)c2c1 (stereo not drawn) | . | - | - | - | - | -
COc1ccc(S(=O)(=O)Nc2ccc3c(c2)C(=O)N([C@H](C)CO)C[C@@H](C)[C@@H](CN(C)C(=O)Nc2cccc4ccccc24)OCCCC[C@@H](C)O3)cc1 | - | - | - | . | - | -
CSCC(=O)N1CCCC(CO)(Cc2ccccc2C)C1 (stereo not drawn) | 109 | . | . | - | - | -
CC(C)C(C(=O)NCc1ccccc1)N(CC1CCCO1)C(=O)CNS(=O)(=O)c1ccccc1 (stereo not drawn) | - | - | - | - | - | -
O=C(COc1ccc(Br)cc1)N1CCc2ccccc2C1 | . | . | . | - | - | -26
CC1(C(=O)NCCc2c[nH]c3ccccc23)CCN1CC1CCCCC1 (stereo not drawn) | - | - | - | - | - | -23
CCc1cccc2c(C(=O)C(F)(F)F)cn(CC(=O)NCC3CCCO3)c12 (stereo not drawn) | . | . | . | - | - | -
C=CCc1ccc(OCCCCN2CC(C)CC(C)C2)c(OC)c1 (stereo not drawn) | . | - | - | - | - | -22.1
CC(=O)N1[C@@H]2c3ccc(C4=CCCCC4)c(=O)n3C[C@H]1[C@H](CO)[C@H]2C(=O)N[C@@H](C)c1ccccc1 | . | - | - | . | - | -
Cc1nc2[nH]c(=O)c3c(n2n1)NC1=C(C(=O)CC(C)(C)C1)C3c1ccccc1 (stereo not drawn) | 84 | - | - | - | . | .
COc1cc2c(cc1Cl)C(=O)C(F)(c1ccccc1)C(=O)N2 (stereo not drawn) | . | . | . | - | - | -28.8
COc1ccccc1NC(=O)Nc1nc2ccc(S(N)(=O)=O)cc2s1 | - | - | - | - | - | -16
C=C(Cl)COc1ccc2c(CC)cc(=O)oc2c1 | - | - | - | - | - | -24
Cc1cc(C)c(O)c(-c2cc(C(=O)NCCc3ccc(S(N)(=O)=O)cc3)[nH]n2)c1 | - | - | - | - | - | -33
CCOC(=O)c1cccc(NC(=O)Nc2ccc(OCC)cc2)c1 | . | . | . | - | 43.2 | -

Screens (PubChem BioAssay)
